Measurements from ChEMBL document CHEMBL2346557 (Bioorg Med Chem, 2013).
Active and inactive are the calls of the source. The rule behind the calls is not given here.

Tests used:
[1] = Terminal half life in CD1 mouse at 10 mg/kg, iv; format: ADME, organism-based; set-up: dose 10 mg/kg, route intravenous; conditions: in vivo, read-out: beta t1/2 (converted)
Method in brief: (§1)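 CD1 mice (n = 3 per compound) given 10 mg/kg as a single tail-vein injection in a pH 7.0 solution of 10% ethanol plus PEG400 (some compounds also with 10% DMSO). Blood was sampled at 0, 5, 15 and 30 min and 1, 2, 4, 8 and 24 h. Parameters were derived from the plasma concentration–time profiles.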

[2] = target: Voltage-gated inwardly rectifying potassium channel KCNH2 (Homo sapiens, UniProt Q12809); experiment: Inhibition of human ERG
Canis familiaris [3] = experiment: Total unbound AUC (0 to infinity) in beagle dog at 10 mg/kg, iv; format: ADME, organism-based, Canis lupus familiaris; set-up: dose 10 mg/kg, route intravenous; conditions: in vivo
Salmonella typhimurium = experiment: Genotoxicity in Salmonella typhimurium by Ames test; format: toxicity, organism-based; conditions: salmonella enterica subsp. enterica serovar typhimurium
Cytochrome P450 3A4 [4] = target: T1, Cytochrome P450 3A4 (Homo sapiens, UniProt P08684); experiment: Induction of CYP3A4 in human hepatocytes; format: ADME, cell-based, Hepatocyte
Method in brief: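 Cryopreserved hepatocytes from 3 human donors were cultured on collagen for 3 days, then dosed daily in fresh medium with 1, 10 or 100 μM compound, vehicle, or rifampin as positive control. CYP3A4 activity was read 24 h after the last dose using testosterone as probe substrate, analysed by LC/MS/MS. Induction is expressed as % of positive control; >40% in any donor counts as a potential inducer.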

[5] = Clearance in beagle dog at 10 mg/kg, iv; format: ADME, organism-based, Canis lupus familiaris; set-up: dose 10 mg/kg, route intravenous; conditions: in vivo
[6] = target: T2, Glucocorticoid receptor (Homo sapiens) (UniProt P04150); experiment: Transactivation of glucocorticoid receptor in HEK293 cells co-transfected with GRE assessed as induction of GRE-dependent gene expression at 100 ug/ml after 6 hrs by luciferase reporter gene assay; format: cell-based
T2 sequence (whole entry): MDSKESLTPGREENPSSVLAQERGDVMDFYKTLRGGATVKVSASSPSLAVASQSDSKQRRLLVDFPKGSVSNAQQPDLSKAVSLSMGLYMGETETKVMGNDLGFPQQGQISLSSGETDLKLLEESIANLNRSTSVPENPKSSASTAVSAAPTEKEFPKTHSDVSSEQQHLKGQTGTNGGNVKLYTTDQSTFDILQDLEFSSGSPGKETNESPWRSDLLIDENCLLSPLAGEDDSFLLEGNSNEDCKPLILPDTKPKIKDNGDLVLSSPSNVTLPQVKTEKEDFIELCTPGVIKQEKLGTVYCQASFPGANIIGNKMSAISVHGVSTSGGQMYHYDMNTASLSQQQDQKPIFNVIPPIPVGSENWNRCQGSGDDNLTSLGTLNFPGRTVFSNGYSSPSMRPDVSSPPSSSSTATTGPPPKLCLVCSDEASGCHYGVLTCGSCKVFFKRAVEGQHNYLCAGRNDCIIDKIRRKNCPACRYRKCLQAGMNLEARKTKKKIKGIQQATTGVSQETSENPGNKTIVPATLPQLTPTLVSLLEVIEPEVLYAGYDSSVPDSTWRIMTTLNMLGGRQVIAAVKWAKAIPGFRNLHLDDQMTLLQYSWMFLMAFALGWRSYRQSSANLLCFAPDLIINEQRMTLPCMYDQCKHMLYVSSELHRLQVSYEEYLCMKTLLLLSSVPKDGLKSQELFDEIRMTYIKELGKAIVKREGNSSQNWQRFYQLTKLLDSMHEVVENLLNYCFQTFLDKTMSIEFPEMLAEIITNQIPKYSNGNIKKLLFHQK
Method in brief: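 HEK-293 cells stably transfected with a GRE-driven luciferase reporter were exposed to drug at 0.01–100 μg/ml for 6 h. Cells were washed with PBS and lysed, and luciferase activity was measured by luminometer.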

[7] = AUClast in CD1 mouse at 50 mg/kg, po; format: ADME, organism-based; set-up: time 0 - last, dose 50 mg/kg, route oral; conditions: plasma
Method in brief: (§2)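 CD1 mice (n = 3 per compound) were dosed orally at 50 mg/kg as an aqueous emulsion in 30% Labrafil. Blood was drawn at 0, 5, 15 and 30 min and 1, 2, 4, 8 and 24 h. Bioavailability and other parameters were calculated from the plasma profiles and compared against the intravenous arm.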

Canis familiaris [8] = experiment: Oral bioavailability in beagle dog at 30 mg/kg; format: ADME, organism-based, Canis lupus familiaris; conditions: in vivo
Method in brief: (§3)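 Beagles (n = 3) were given an oral emulsion in 30% Labrafil. Blood was collected at 0, 5, 15 and 30 min and at 1, 2, 4, 8 and 24 h. Bioavailability was derived relative to IV dosing.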

[9] = Tmax in CD1 mouse at 50 mg/kg, po; format: ADME, organism-based; set-up: dose 50 mg/kg, route oral; conditions: in vivo; method in brief: as §2
Mus musculus [10] = experiment: Oral bioavailability in CD1 mouse at 50 mg/kg; format: ADME, organism-based; conditions: in vivo; method in brief: as §2
[11] = Metabolic stability in monkey liver microsomes assessed as compound remaining at 2 uM measured at 1 hr; format: ADME, Macaca mulatta, Microsome; conditions: rhesus monkey, read-out: Stability
Method in brief: (§4)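 Liver microsomes (human, or male monkey, dog, rat or mouse) at 0.5 mg/mL final with 2 µM compound, 5 mM MgCl2 and 5 mM PBS. The reaction was started with 1 mM NADPH and run at 37 °C. Verapamil was the positive control; water replaced NADPH in the negative control. Read-out was percent parent remaining at 1 h.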

Cytochrome P450 3A4 [12] = target: T1, Cytochrome P450 3A4; experiment: Inhibition of CYP3A4 (unknown origin); format: ADME
[13] = Clearance in Sprague-Dawley rat at 10 mg/kg, iv; format: ADME, organism-based; set-up: dose 10 mg/kg, route intravenous; conditions: in vivo
Rattus norvegicus [14] = experiment: Oral bioavailability in Sprague-Dawley rat at 50 mg/kg; format: ADME, organism-based; conditions: in vivo
Method in brief: (§5)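 Sprague–Dawley rats (n = 3) were dosed orally with an emulsion in 30% Labrafil. Blood was sampled from 0 to 24 h (0, 5, 15, 30 min; 1, 2, 4, 8, 24 h). Bioavailability was derived against the IV arm.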

Rattus norvegicus [15] = experiment: Total unbound AUC (0 to infinity) in Sprague-Dawley rat at 50 mg/kg, po; format: ADME, organism-based; set-up: dose 50 mg/kg, route oral; conditions: in vivo; method in brief: as §5
[16] = Metabolic stability in dog liver microsomes assessed as compound remaining at 2 uM measured at 1 hr; format: ADME, Canis lupus familiaris, Microsome; conditions: read-out: Stability; method in brief: as §4
Cytochrome P450 2C9 = Cytochrome P450 2C9 (Homo sapiens, UniProt P11712); experiment: Inhibition of CYP2C9 (unknown origin); format: ADME
[17] = Terminal half life in Sprague-Dawley rat at 50 mg/kg, po; format: ADME, organism-based; set-up: dose 50 mg/kg, route oral; conditions: in vivo, read-out: beta t1/2 (converted); method in brief: as §5
[18] = Clearance in CD1 mouse at 10 mg/kg, iv; format: ADME, organism-based; set-up: dose 10 mg/kg, route intravenous; conditions: in vivo; method in brief: as §1
[19] = Terminal half life in beagle dog at 30 mg/kg, po; format: ADME, organism-based, Canis lupus familiaris; set-up: dose 30 mg/kg, route oral; conditions: in vivo, read-out: beta t1/2 (converted); method in brief: as §3
[20] = AUClast in CD1 mouse at 10 mg/kg, iv; format: ADME, organism-based; set-up: time 0 - last, dose 10 mg/kg, route intravenous; conditions: plasma; method in brief: as §1
Mus musculus [21] = experiment: Total unbound AUC (0 to infinity) in CD1 mouse at 50 mg/kg, po; format: ADME, organism-based; set-up: dose 50 mg/kg, route oral; conditions: in vivo
[22] = Volume of distribution at steady state in CD1 mouse at 10 mg/kg, iv; format: ADME, organism-based; set-up: dose 10 mg/kg, route intravenous; conditions: in vivo, read-out: Vdss; method in brief: as §1
[23] = Metabolic stability in human liver microsomes assessed as compound remaining at 2 uM measured at 1 hr; format: ADME, Microsome; conditions: read-out: Stability; method in brief: as §4

T1 sequence (P08684 whole entry): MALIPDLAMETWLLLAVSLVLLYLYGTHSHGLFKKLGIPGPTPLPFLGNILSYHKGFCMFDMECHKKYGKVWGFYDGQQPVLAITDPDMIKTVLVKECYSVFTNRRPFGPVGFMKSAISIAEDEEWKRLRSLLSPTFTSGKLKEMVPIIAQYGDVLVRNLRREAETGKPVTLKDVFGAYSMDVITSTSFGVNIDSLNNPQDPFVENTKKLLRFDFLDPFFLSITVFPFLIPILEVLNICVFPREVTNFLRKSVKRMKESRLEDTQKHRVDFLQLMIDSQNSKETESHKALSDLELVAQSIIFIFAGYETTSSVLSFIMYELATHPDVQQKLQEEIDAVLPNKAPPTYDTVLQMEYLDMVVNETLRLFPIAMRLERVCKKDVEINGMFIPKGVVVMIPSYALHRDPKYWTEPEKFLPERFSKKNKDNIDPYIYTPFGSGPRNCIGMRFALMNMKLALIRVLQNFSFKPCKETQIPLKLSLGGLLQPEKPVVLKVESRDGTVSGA
Chain of Voltage-gated inwardly rectifying potassium channel KCNH2 (Q12809 whole entry): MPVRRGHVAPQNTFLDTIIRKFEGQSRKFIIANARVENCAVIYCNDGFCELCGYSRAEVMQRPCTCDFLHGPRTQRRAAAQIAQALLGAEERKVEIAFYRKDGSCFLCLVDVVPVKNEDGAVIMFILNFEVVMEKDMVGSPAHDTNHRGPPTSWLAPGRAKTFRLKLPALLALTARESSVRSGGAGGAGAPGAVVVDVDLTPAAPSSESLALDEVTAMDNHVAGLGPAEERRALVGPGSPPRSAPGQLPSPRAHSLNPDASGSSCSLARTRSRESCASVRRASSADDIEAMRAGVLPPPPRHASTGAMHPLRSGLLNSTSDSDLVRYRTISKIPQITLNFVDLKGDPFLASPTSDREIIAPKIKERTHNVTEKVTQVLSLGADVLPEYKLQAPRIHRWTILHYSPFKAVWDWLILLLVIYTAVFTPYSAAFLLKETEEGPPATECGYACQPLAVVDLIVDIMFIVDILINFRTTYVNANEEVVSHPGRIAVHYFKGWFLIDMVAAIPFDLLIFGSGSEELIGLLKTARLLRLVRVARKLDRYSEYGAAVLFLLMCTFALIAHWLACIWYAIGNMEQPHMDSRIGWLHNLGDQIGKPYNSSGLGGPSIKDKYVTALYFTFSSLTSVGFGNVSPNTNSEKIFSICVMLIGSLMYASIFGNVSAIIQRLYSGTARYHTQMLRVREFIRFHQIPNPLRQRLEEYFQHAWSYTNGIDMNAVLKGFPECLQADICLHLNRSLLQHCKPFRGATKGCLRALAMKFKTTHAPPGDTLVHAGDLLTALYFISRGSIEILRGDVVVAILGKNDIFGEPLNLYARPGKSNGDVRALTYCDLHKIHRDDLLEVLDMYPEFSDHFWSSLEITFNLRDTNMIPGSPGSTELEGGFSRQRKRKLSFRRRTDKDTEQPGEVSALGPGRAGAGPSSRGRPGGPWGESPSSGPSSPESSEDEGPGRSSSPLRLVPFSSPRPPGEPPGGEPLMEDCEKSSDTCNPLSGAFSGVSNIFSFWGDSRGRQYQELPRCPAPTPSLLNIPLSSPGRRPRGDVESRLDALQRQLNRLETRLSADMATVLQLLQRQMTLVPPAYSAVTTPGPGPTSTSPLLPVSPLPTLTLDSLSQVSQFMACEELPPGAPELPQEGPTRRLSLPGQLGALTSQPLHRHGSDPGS
Chain of Cytochrome P450 2C9 (P11712 whole entry): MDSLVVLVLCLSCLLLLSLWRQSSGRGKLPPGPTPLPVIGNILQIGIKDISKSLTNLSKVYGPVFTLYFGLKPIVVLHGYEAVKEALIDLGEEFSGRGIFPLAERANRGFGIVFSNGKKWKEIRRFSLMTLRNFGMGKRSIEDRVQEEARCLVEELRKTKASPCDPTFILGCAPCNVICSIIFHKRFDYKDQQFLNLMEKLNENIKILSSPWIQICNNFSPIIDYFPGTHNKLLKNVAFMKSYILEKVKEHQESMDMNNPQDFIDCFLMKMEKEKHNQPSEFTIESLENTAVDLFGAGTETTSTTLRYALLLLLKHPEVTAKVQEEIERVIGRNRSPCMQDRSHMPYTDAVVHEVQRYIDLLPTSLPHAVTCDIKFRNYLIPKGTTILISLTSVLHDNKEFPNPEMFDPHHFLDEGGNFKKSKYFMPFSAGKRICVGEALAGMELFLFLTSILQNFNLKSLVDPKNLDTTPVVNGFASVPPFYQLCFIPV

half-life [1]: 21.2 min | fAUC (Canis familiaris [3]): 6791 ng·h/mL | Activity (Cytochrome P450 3A4 [4]): 24% | clearance [5]: 24.7 mL/min/kg | Activity [6]: inactive | AUC(0-t) [7]: 32900 ng·h/mL | F (Canis familiaris [8]): 53.2% | Tmax [9]: 2 h | F (Mus musculus [10]): 74.5% | remaining at 1 h, 2 µM [11]: 100% | IC50 (Cytochrome P450 3A4 [12]): > 50 µM | clearance [13]: 20.2 mL/min/kg | F (Rattus norvegicus [14]): 47.8% | fAUC (Rattus norvegicus [15]): 19937 ng·h/mL | remaining at 1 h, 2 µM [16]: 92.5% | IC50 (Cytochrome P450 2C9): > 50 µM | half-life [17]: 137 min | clearance [18]: 18.8 mL/min/kg | half-life [19]: 135 min | AUC(0-t) [20]: 8840 ng·h/mL | fAUC (Mus musculus [21]): 32932 ng·h/mL | Vd [22]: 0.757 L/kg | remaining at 1 h, 2 µM [23]: 82%
Compound: C[C@@H]1C[C@H]2[C@@H]3CCC4=CC(=O)C=C[C@]4(C)C3=CC[C@]2(C)[C@@]1(O)C(=O)CO [VAMOROLONE]
IC50 [2]: 20 µM | Activity (Salmonella typhimurium): Non-toxic
